Tn6 DDE FP: DD(E)-Tn6 binding inhibition, primary FP screen | P02675 | Fibrin DD(E) TRITC-Tn6 fluorescence polarization displacement | inhibition, % at 8.3 µM | actives 0.21% (n = 370,000);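 active means inhibition above a per-campaign cutoff: mean of compounds within control limits plus 3 SD, cut at about 15% in these data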;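 further: 0% = median of all compound wells on the plate and 100% = blocking peptide control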
Target sequence (P02675 whole entry, looked up): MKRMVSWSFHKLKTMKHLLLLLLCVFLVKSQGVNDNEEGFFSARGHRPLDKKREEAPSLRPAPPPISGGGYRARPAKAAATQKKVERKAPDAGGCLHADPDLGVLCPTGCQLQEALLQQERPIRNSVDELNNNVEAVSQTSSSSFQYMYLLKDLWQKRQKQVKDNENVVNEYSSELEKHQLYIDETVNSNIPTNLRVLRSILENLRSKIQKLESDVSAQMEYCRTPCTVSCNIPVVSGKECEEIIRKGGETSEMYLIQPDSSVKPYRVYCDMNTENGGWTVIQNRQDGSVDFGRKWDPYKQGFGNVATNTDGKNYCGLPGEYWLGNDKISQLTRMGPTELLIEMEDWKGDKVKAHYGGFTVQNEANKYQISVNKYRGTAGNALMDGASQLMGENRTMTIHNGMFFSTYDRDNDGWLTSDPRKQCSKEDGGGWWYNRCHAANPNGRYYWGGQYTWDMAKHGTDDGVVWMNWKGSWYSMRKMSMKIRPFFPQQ
CRFR2-BP antag: antagonists of CRF-binding protein/CRF-R2 receptor complex. inhibition, % at 11.8 µM. actives 0.59% (n = 350,000). HEK293 CRF-R2/CRF-BP, CRF-induced calcium fluorescence;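 active means inhibition of the ligand-induced calcium signal above about 50% at the single tested concentration, limit read from the data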
CRFBP-R2 agonist: CRF-BP/CRF-R2 complex agonism. HEK293 CRF-R2/CRF-BP, calcium dye fluorescence (FLIPR); percent of saturating CRF peptide response. activation, % at 13.2 µM. actives 0.46% (n = 350,000). AID 588473;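 active means activation of at least 50%, plus an integration ratio under a set limit after plate pattern correction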;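 further: plate controls were neutral control wells without compound for no effect and CRF at EC100 for full effect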
Tn7 DDE FP: DD(E)-Tn7 binding inhibition, primary FP screen | inhibition, % at 8.3 µM | actives 0.13% (n = 370,000) | AID 720508 | P02675 | FP displacement of FITC-Tn7 peptide from fibrin DD(E); 0% = median of compound wells per plate;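 active means inhibition above the mean of compounds falling within the control limits plus 3 SD of them, cut at about 14% in these data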;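 further: 0% = plate median of compound wells and 100% = 10 µM Aha-Tn7 peptide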
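system = human fibrin DD(E) protein | quantity = DD(E) 2 µM final | medium = Tris/NaCl/CaCl2 buffer, pH 7.8 | also added = labelled Tn7 tracer, 0.1 µM | compound dosing = single point at 8.3 µM | timing = compound with protein 10 min, then 3 h after probe, room temperature | signal = FP measurement | benchmarks = Aha-Tn7 high control | repeats = one replicate per compound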
An asterisk follows results filed as active; nt = no result given. A selection: hits, their analogues and other compounds. The true share with any hit is near 1.2%.

SMILES	Tn6 DDE FP	CRFR2-BP antag	CRFBP-R2 agonist	Tn7 DDE FP
O=C(Cn1nnc(-c2ccncc2)n1)Nc1ccc(Cl)cc1	-4	nt	nt	-2
Cc1ccc(C(=O)Nc2ncc([N+](=O)[O-])s2)cc1	5	19	58*	1
CCN(CC)c1ccc2cc(S(=O)(=O)c3ccc(Cl)cc3)c(=O)oc2c1	11	-83	118*	-8
O=[N+]([O-])c1ccc(C2=NN(c3ccccc3)C(c3ccco3)C2)cc1 (stereo not drawn)	-5	-92	105*	-1
CCC(C(=O)NCCc1ccccc1OC)n1nc(C)c2c(C)n(-c3ccccc3)nc2c1=O (stereo not drawn)	4	1	1	-3
Cc1ccccc1C(=O)Nc1scc(-c2ccc(Br)cc2)c1C(=O)O	-1	68*	-1	-1
C[C@H]1[C@H](NC(=O)c2cccc(Cl)c2)CC[C@@]23CCCN2C(=O)CCC[C@@H]13	3	nt	nt	3
Cc1ccc(O)c(C(=O)c2cc(C#N)c(=O)n(CC3CCCO3)c2)c1 (stereo not drawn)	-5	-18	-5	-3
CCCc1nc(SCc2ccc(Cl)cc2Cl)n[nH]1	4	59*	0	1
COc1ccc(Cn2c(=O)[nH]c3cc(OC)c(OC)cc3c2=O)cc1	-4	-9	0	0
CCCn1nc([N+](=O)[O-])c(C(C#N)c2nc3ccccc3s2)c(Cl)c1=O (stereo not drawn)	5	69*	46	0
COC(=O)CN1C(=O)COc2ccc(S(=O)(=O)NCc3ccc(Cl)cc3)cc21	7	99*	1	1
O=c1cc(-c2ccccc2)[nH]n1-c1ccc([N+](=O)[O-])cc1	nt	51*	32	nt
COc1ccc(/C(O)=C2/C(=O)C(=O)N(CCN(C)C)C2c2cccnc2)cc1OC (stereo not drawn)	2	-1	1	-8
Cc1ccc(-n2c(SCC(=O)Nc3ccccc3-c3ccccc3)nnc2-c2ccco2)cc1	1	nt	nt	6
CC(=O)O[C@]1(C(C)=O)CC[C@H]2[C@@H]3C=CC4=CC(=O)C=C[C@]4(C)[C@H]3CC[C@@]21C	12	6	-1	-1
[O-][n+]1c2ccccc2[n+]([O-])c2cc(O)ccc21	16*	6	-1	-5
CN(Cc1c(C(=O)N/N=C/c2c(F)cccc2Cl)nnn1-c1nonc1N)C1CCCCC1	1	-8	5	-2
CCN1C(=O)/C(=C/C=C2/SCCN2C)SC1=S	0	-18	59*	-14
COc1ccc(/C=C2\SC(=S)N(C(Cc3ccccc3)C(=O)O)C2=O)cc1 (stereo not drawn)	3	58*	-1	-4
CCOc1ccc2ccccc2c1/C=N/NC(=O)CNC(=O)c1ccccc1F	1	-16	-1	3
CC(C)=CCC[C@@]1(C(=O)O)[C@@H]2C/C=C(\C)CC/C=C(\C)CC[C@H]1[C@]1(CC2)CO1	1	nt	nt	-4
C#CCNC(=O)C[C@@H]1C(=O)N(Cc2ccc(OC)cc2)/C2=C/CCCCC[C@@]21C(=O)OCC	2	nt	nt	6
N#Cc1cccc(NC(=O)Nc2cccs2)c1	-3	108*	8	-3
O=C(CCc1ccccc1)N[C@H]1[C@@H](OC(=O)c2cnccn2)CCC[C@]12C(=O)N(Cc1ccccc1)c1ccccc12	-5	nt	nt	-1
SMILES	Tn6 DDE FP	CRFR2-BP antag	CRFBP-R2 agonist	Tn7 DDE FP
CCN(CC)C(=O)CC[C@H]1CC[C@]2(CCCN(Cc3ccc(OC)cc3)C2)O1	6	nt	nt	-3
CC(C)NC(=S)NC(=O)c1ccc(-c2ccccc2)cc1	-2	-172	72*	4
CC(=O)Nc1ccc(Sc2ncccc2C(=O)Nc2ccc(OC(F)(F)F)cc2)cn1	2	-59	130*	2
N#Cc1c(-c2ccccc2)cc(-c2ccccc2)nc1SCC(=O)NCC(=O)O	6	-13	72*	6
O=C(CN1CCc2onc(-c3cccc(-n4cc(CO)nn4)c3)c2C1=O)N1CCOCC1	2	nt	nt	-6
CC(C)(C)NC(=O)NC(=O)COC(=O)c1ccc(OC(F)F)cc1	5	-28	2	4
CC(=O)c1cccc(Nc2nc3ccccc3n3cnnc23)c1	4	116*	-1	-1
Cc1ccccc1C(=O)NN1C(=O)CSC1=S	-3	7	0	-7
CC(/C=N/Nc1nc(C)cc(C)n1)=C\c1ccc(C(C)C)cc1	-5	61*	-2	3
COC(=O)[C@H](C(C)C)N1Cc2nnn(Cc3ccc(C)cc3)c2-c2ccccc2S1(=O)=O	1	nt	nt	4
CCOC(=O)/C(=C\c1ccc(N2CCC(c3ccccc3)=N2)cc1)C(C)=O	7	-105	99*	-3
C[C@H]1O[C@@H](O[C@H]2CC[C@@]3(C)C(CC[C@]4(C)C3C=C[C@]35OC[C@@]6(CCC(C)(C)C[C@H]63)[C@@H](O)C[C@]54C)[C@]2(C)CO)[C@H](O)[C@@H](O[C@@H]2O[C@H](CO)[C@@H](O)[C@H](O)[C@H]2O)[C@H]1O (stereo partly drawn)	1	-46	87*	3
COC(=O)[C@]12C[C@H](CC(=O)NCC3CCCCC3)C(=O)N(Cc3ccc(Cl)cc3Cl)C1=C[C@H](C(C)C)O[C@@H]2C1CC1	4	nt	nt	7
COc1ccc(-c2cc(-c3nnc(SCC(=O)NC4CCCCC4)n3N)[nH]n2)cc1	1	nt	nt	4
CC(C)C[C@@H]1COc2cc(Br)ccc2S(=O)(=O)N1Cc1cn(Cc2ccccc2)nn1	1	nt	nt	-5
O=[N+]([O-])c1cccc(C=NNc2ccccc2)c1	-2	-17	-1	3
CCCCCCn1cc(CN2CC=CS2(=O)=O)nn1	-5	nt	nt	-5
Cc1cc(NC(=O)CN2CCN(S(=O)(=O)c3ccc4ccccc4c3)CC2)no1	-1	50*	3	4
Nc1ccc(C(=O)Nc2ccccc2C(=O)O)cc1	-2	18	-2	2
Cc1ccc(C)c2nc3sc(C(=O)N4CCCc5ccccc54)c(N)c3cc12	0	-154	60*	-8
Cc1[nH]c2ccccc2c1C(=O)CN1C(=O)NC(C)(c2ccc(Cl)cc2Cl)C1=O (stereo not drawn)	-10	-199	67*	-7
CNC(=O)CN(C1CCCCC1)S(=O)(=O)c1ccc(F)cc1	5	56*	-6	-14
O=C(Nc1nc(-c2ccccc2)cs1)c1ccccc1NS(=O)(=O)c1ccc(F)cc1	-18	101*	65*	-2
COc1ccc(CC(=O)O/N=C(\N)c2cccc([N+](=O)[O-])c2)cc1	0	67*	-3	-1
Cc1cc2nc(-c3ccc(SCC(=O)Nc4ccc(S(=O)(=O)NC5CC5)cc4)nc3)[nH]c2cc1C	29*	18	4	-6
SMILES	Tn6 DDE FP	CRFR2-BP antag	CRFBP-R2 agonist	Tn7 DDE FP
Cn1cc(C(=O)C(=O)NC2CCCCC2)c2ccccc21	3	-6	0	3
COc1ccc(F)cc1S(=O)(=O)NCC(=O)NCc1cc(=O)n(C)c(=O)n1C	10	76*	0	1
COc1ccc(Nc2ccccc2)c(C)c1	nt	50*	0	nt
O=C(Nc1nnc(COc2ccc(Cl)cc2)s1)c1ccc([N+](=O)[O-])cc1	-2	-14	4	-6
CC(=O)[C@]1(O)Cc2c(O)c3c(c(O)c2[C@@H](O[C@H]2C[C@H](N)[C@H](O)[C@H](C)O2)C1)C(=O)c1ccccc1C3=O	nt	-196	212*	nt
O=C(COC(=O)COc1ccc(Cl)cc1Br)NCc1cccs1	-2	53*	-1	5
